Data reported in ChEMBL document CHEMBL2434962, “Benzohydroxamic acids as potent and selective anti-HCV agents” (Bioorg Med Chem Lett, 2013).
pEC50: −log10 of the molar value. Active and inactive are the calls of the source. No cut-off for these calls is given here.

Columns and labels:
[1] = Selectivity index, ratio of CC50 for human Huh-luc/neo7 cells to EC50 for HCV
[2] = Cytotoxicity against human HuH7 cells expressing luc/neo after 72 hrs by MTT assay; type: cell-based, Huh-7
[3] = system: Hepatitis C virus; assay: Antiviral activity against HCV in human Huh-luc/neo7 cells after 72 hrs by luciferase reporter gene assay; type: functional, organism-based, Hepacivirus hominis
Outline: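 Huh7 cells persistently carrying full-genome HCV replicon treated with compound (e.g., 0, 1, 5, 25, 125 µM) for 72 h; replicon translation/replication read as firefly luciferase activity; EC50 from dose-response.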

[4] = system: Enterovirus C; assay: Antiviral activity against poliovirus infected in human RD cells assessed as nuclear alteration pretreated at 125 uM for 72 hrs followed by viral infection and compound treatment at 250 uM for 7 hrs by Hoechst 33342 staining-based fluorescence microscopy; type: functional, cell-based
Outline: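 RD cells were pretreated with compound for 72 h at 125, then infected with poliovirus at an MOI of ~20 or ~600 PFU/cell and held at 250 for 7 h. Nuclear DNA was stained with Hoechst33342, and nuclear alterations were scored by fluorescence microscopy right after infection or at 7 h.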

[5] = system: Enterovirus C; assay: Antiviral activity against poliovirus infected in human RD cells assessed as destruction of RD cell monolayer pretreated at 125 uM for 72 hrs followed by viral infection and compound treatment at 250 uM for 7 hrs by light microscopy; type: functional, cell-based
Outline: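 RD cells were pretreated with compound for 72 h at 125, then infected with poliovirus at an MOI of ~20 or ~600 PFU/cell and incubated at 250 for 7 h. The integrity of the cell monolayer was examined by light microscopy right after infection or at 7 h.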

[6] = system: RD; assay: Cytotoxicity against human RD cells assessed as morphological changes incubated at 125 uM for 72 hrs and at 250 uM for 7 hrs by Hoechst 33342 staining-based fluorescence microscopy; type: cell-based
Outline: (§1)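 RD cells incubated 72 h at 125 µM, then 7 h more at 250 µM (time of PV reproduction cycle); monolayer density by light transmission imaging and nuclear morphology by fluorescence microscopy after Hoechst 33342 DNA staining, compared with untreated controls.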

[7] = system: RD; assay: Cytotoxicity against human RD cells assessed as cell density incubated at 125 uM for 72 hrs and at 250 uM for 7 hrs by light transmission spectroscopy relative to vehicle-treated control; type: cell-based; outline: as §1

| Compound | Ratio CC50/EC50 [1] | CC50 at 72 h [2] | pEC50 [3] | Activity [4] | Activity [5] | Activity [6] | Activity [7] |
| --- | --- | --- | --- | --- | --- | --- | --- |
| Cc1cc(Br)ccc1C(=O)NO | 240 | 120 µM | 6.30 |  |  |  |  |
| Cc1ccccc1C(=O)NO | 8 | 650 µM | 4.07 |  |  |  |  |
| O=C(NO)c1cccc([N+](=O)[O-])c1 | 32 | 160 µM | 5.30 |  |  |  |  |
| CONC(=O)c1ccccc1OC |  | > 800 µM | < 3.52 |  |  |  |  |
| CONC(=O)c1ccccc1 |  | > 800 µM | < 3.52 |  |  |  |  |
| COc1ccccc1/C(N)=N/O |  | > 800 µM | < 3.52 |  |  |  |  |
| O=C(NO)c1cccc(Br)c1 | 26 | 310 µM | 4.92 |  |  |  |  |
| O=C(NO)c1cccc(Cl)c1 | 12 | 120 µM | 5.00 |  |  |  |  |
| COc1cccc(OC)c1C(=O)NO | >16 | > 800 µM | 4.30 |  |  |  |  |
| COCc1ccccc1C(=O)NO | >6 | > 1000 µM | 3.77 |  |  |  |  |
| NC(=NO)c1ccccc1 [BENZAMIDOXIME] |  | > 800 µM | 3.57 |  |  |  |  |
| O=C(NO)c1ccccc1Br | 90 | 270 µM | 5.52 |  |  |  |  |
| CN(O)C(=O)c1ccccc1 |  | 400 µM | 4.19 |  |  |  |  |
| CCCCOc1ccccc1C(=O)NO | 38 | 380 µM | 5.00 |  |  |  |  |
| O=C(NO)c1ccccc1F | 20 | 300 µM | 4.82 |  |  |  |  |
| O=C(NO)c1ccc(Br)cc1 | 13 | 25 µM | 5.70 |  |  |  |  |
| O=C(NO)c1ccccc1OCCOc1ccccc1C(=O)NO | >23 | > 800 µM | 4.46 |  |  |  |  |
| COc1ccc(C)cc1C(=O)NO | 80 | 800 µM | 5.00 |  |  |  |  |
| O=C(NO)c1ccc([N+](=O)[O-])cc1 | 23 | 70 µM | 5.52 |  |  |  |  |

| Compound | Ratio CC50/EC50 [1] | CC50 at 72 h [2] | pEC50 [3] | Activity [4] | Activity [5] | Activity [6] | Activity [7] |
| --- | --- | --- | --- | --- | --- | --- | --- |
| O=C(NO)c1cc([N+](=O)[O-])ccc1O | >6 | > 1000 µM | 3.80 |  |  |  |  |
| COc1ccc(C(=O)NO)cc1 | 15 | 180 µM | 4.92 |  |  |  |  |
| COc1ccccc1C(N)=O |  | > 800 µM | < 3.52 |  |  |  |  |
| O=C(NO)c1ccc(Cl)cc1Cl | 175 | 140 µM | 6.10 |  |  |  |  |
| CONC(=O)c1ccccc1O |  | > 800 µM | < 3.52 |  |  |  |  |
| Cc1ccc(C(=O)NO)c(Cl)c1 | 93 | 140 µM | 5.82 |  |  |  |  |
| O=C(NO)c1ccccc1[N+](=O)[O-] | 55 | 55 µM | 6.00 |  |  |  |  |
| NC(=O)c1ccccc1O [SALICYLAMIDE] |  | > 800 µM | < 3.52 |  |  |  |  |
| O=C(NO)c1ccccc1Cl | 165 | 330 µM | 5.70 |  |  |  |  |
| Cc1ccc(C(=O)NO)cc1 | 14 | 110 µM | 5.10 |  |  |  |  |
| O=C(NO)c1ccc(Cl)cc1 | 18 | 55 µM | 5.52 |  |  |  |  |
| Cc1cccc(C(=O)NO)c1 | 17 | 340 µM | 4.70 |  |  |  |  |
| COc1cc(C)ccc1C(=O)NO | 60 | 900 µM | 4.82 |  |  |  |  |
| CN(O)C(=O)c1ccccc1O |  | > 800 µM | < 3.52 | inactive | inactive | Non-toxic | Non-toxic |
| N/C(=N\O)c1ccccc1O |  | 500 µM | 3.85 |  |  |  |  |
| COc1ccc([N+](=O)[O-])cc1C(=O)NO | 120 | 350 µM | 5.52 |  |  |  |  |
| COc1ccccc1C(=O)N(C)O |  | > 800 µM | < 3.52 |  |  |  |  |
| COc1cccc(C(=O)NO)c1 | 8 | 570 µM | 4.15 |  |  |  |  |
